The list is not random: actives were taken first. Their share in the collection is about 1.3%.
VLA-4 inh: inhibition in a human VLA-4 binding assay. AID 2557. inhibition, % (about 7 µM as worked out from the volumes in the protocol). hit rate 0.2% among 330,000. P13612. VLA-4 expressing cells, ligand binding flow cytometry; in the data active means inhibition above about 50%
Hep lipid drop: hepatic lipid droplet formation modulation; AID 1656; inhibition, % at 6.5 µM; AML12 mouse hepatocytes, oleate lipid droplets, BODIPY imaging; hit rate 0.4% among 240,000;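 active means lipid droplet intensity inhibited by at least 50%, with more than 500 cells counted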
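Material – AML12 mouse liver cells · Also added – oleate loading, 100 µM · Compound dosing – 6.5 µM single-point dosing · Times – overnight treatment with compound plus oleate · Measured by – fluorescence imaging, 20x objective, two fields per well · Read-out – percent inhibition of filter-corrected integrated lipid droplet intensity per well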
GRK2 aptamer HTS: blocks RNA aptamer binding to human GRK2; bead flow cytometry, FAM-aptamer displacement from GRK2; inhibition of aptamer binding, % at 10 µM; hit rate 0.59% among 330,000; AID 488847;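 active means inhibition of aptamer binding above 40%, roughly 3 SD of noise, on plates passing a quality check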;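 further: median bead fluorescence of bound FAM aptamer so fluorescent compounds give negative values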
Target sequence (P25098 whole entry, looked up): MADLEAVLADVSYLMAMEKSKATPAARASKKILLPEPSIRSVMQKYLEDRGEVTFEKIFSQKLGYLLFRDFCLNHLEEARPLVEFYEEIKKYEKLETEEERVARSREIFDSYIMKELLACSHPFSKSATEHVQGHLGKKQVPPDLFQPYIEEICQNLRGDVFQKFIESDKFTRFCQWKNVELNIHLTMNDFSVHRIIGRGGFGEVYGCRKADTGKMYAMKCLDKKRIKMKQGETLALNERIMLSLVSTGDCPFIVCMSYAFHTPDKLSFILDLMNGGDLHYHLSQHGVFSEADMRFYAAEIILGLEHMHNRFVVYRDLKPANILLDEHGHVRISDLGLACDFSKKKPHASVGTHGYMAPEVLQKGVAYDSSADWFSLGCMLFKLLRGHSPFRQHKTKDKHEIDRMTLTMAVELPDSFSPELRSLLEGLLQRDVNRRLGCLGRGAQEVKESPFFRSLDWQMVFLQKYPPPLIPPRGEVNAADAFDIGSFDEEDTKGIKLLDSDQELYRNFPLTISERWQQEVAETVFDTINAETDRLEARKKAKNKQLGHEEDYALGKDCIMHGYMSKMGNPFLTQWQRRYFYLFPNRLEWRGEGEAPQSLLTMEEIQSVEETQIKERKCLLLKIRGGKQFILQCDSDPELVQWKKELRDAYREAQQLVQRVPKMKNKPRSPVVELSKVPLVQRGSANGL
GASC-1 inh: inhibitors of human GASC-1 (JMJD2C) demethylase; Q9H3R0; GST-JMJD2C(1-420) H3K9me3 demethylation, DELFIA europium; inhibition, % at 2.35 µM; hit rate 0.069% among 330,000; AID 2099;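 active means more than half of a compound's replicate wells show inhibition beyond 50%, single wells judged on their own value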;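 further: signal counts dimethyl H3K9 product captured on neutravidin plate; 0% = median of DMSO wells and 100% = 0.3 times that DMSO median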
procasp3 activ: activators of human procaspase-3; P42574; recombinant procaspase-3 D3A, Ac-DEVD-pNA absorbance 405 nm; activation, % at 8.5 µM; hit rate 0.11% among 330,000;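 active means activation above the mean of all tested compounds plus 3 SD, cut at about 21% in these data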;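 further: 0% = DMSO alone and 100% = DMSO wells spiked with extra 5 µM PC-3 D3A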
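Assay system: Autoprocessing-dead procaspase-3 D3A mutant enzyme; also added: Ac-DEVD-pNA; doses: one concentration, 8.5 µM nominal, 0.8% DMSO; times: 1 h compound preincubation, 2 h substrate hydrolysis at 25 °C; technique: 405 nm absorbance of p-nitroaniline, reads at 0 and 120 min; measure: % activation between DMSO and enzyme-spiked controls; repeats: single replicate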
procasp7 counter: activates human procaspase-7, counter-screen for procaspase-3 activators; recombinant procaspase-7, Ac-DEVD-pNA absorbance 405 nm; D23A/D198A/D206A triple mutant, cannot self-cleave; scale: DMSO 0, 5 µM enzyme 100; activation, % at 8.5 µM; hit rate 0.093% among 330,000;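 active means percent activation above the screen-wide mean plus 3 SD, cut at about 25% in these data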
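System: Procaspase-7 triple mutant (PC-7 D3A); measure: % activation from two-timepoint absorbance difference, scaled to controls; times: 1 h compound preincubation, 2 h substrate cleavage, 25 °C; also added: Ac-DEVD-pNA substrate, 400 µM as added; measured by: Epi-absorbance of released pNA at 405 nm, two timepoints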
GRK2 inh confirm: confirmation of human GRK2 inhibitors displacing RNA aptamer | shares compounds with GRK2 aptamer HTS | bead-bound GRK2, FAM-aptamer displacement, flow cytometry | aptamer displacement, % at 10 µM | hit rate 4% among 2,000;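 active means aptamer displacement above 40%, near three times the noise of non-fluorescent compounds, on plates passing quality checks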;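 further: negative values mostly reflect intrinsic compound fluorescence rather than true enhancement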
FAM quench CP1: counter-screen for GRK2 aptamer inhibitors: fluorescent aptamer quenchers | shares compounds with GRK2 aptamer HTS | Carboxyfluorescein RNA aptamer on beads, flow cytometry quenching; active compounds read low | fluorescence response (% of DMSO), % at 10 µM | 2,000 tested, under 10 active;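 active means compounds that quench the bead-bound fluorescent RNA probe, cutting fluorescence to under half of the solvent control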;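 further: counterscreen run without GRK2 so only probe quenching by compound is measured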
GRK2 confirm 2: confirmation of human GRK2 inhibitors binding RNA aptamer site | AID 504782 | bead-bound GRK2, FAM-aptamer displacement, flow cytometry | 360 tested, under 10 active | shares compounds with GRK2 aptamer HTS | inhibition of aptamer binding, % at 10 µM;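 active means inhibition of aptamer binding above 40%, about triple the noise seen with nonglowing compounds, on plates passing quality control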;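 further: negative values mostly come from compounds that fluoresce themselves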
FAM quench SP: aptamer fluorescence quenching in GRK2 counter-screen; AID 588494; shares compounds with GRK2 aptamer HTS; carboxyfluorescein RNA aptamer beads, flow cytometry quenching; active compounds read low; fluorescence response vs DMSO, % at 10 µM; 360 tested, under 10 active;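 active means response vs DMSO under 50%, meaning signal dropped by over half, treated as fluorescence quencher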;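 further: labelled aptamer on streptavidin beads without GRK2 as a quench counter-screen; 100% = bead fluorescence of DMSO wells and lower means quenching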
Starred values were filed as active, the others as inactive; x = not tested or not shown.

SMILES | VLA-4 inh | Hep lipid drop | GRK2 aptamer HTS | GASC-1 inh | procasp3 activ | procasp7 counter | GRK2 inh confirm | FAM quench CP1 | others
CC(C)(O)C1CC[C@@](C)([C@@H]2CC[C@]3(C)[C@H]2[C@H](O)CC2[C@@]4(C)CCC(O)C(C)(C)C4C(OC4OC(CO)C(O)C(O)C4O[C@@H]4OCC(O)C(O)C4O)C[C@]23C)O1 (stereo partly specified) | 14 | x | 0 | -3 | -2 | 4 | -2 | 100
NC(=O)CSc1nnc(-c2ccc(S(=O)(=O)N3CCCC3)cc2)o1 | 11 | 2 | 45* | 7 | 1 | 1 | -1 | 81
CCOC(=O)NC(=O)c1cn(-c2ccc(OC)cc2)c(=O)[nH]c1=O | 3 | x | 10 | -14 | -7 | 1 | x | x
Cn1cc(S(=O)(=O)N2CCOCC2)cc1C(=O)NCc1ccccc1Cl | -5 | 0 | 0 | 0 | 2 | -2 | 2 | 99
COc1ccccc1/C=C1\SC(=S)N(Nc2nc(C)cc(C)n2)C1=O | -2 | x | 2 | -3 | -8 | -19 | x | x
O=C(NCc1ccccc1)c1cccc(NC(=O)c2ccccc2)c1 | x | x | x | x | x | x | 2 | 103
O=C(CSc1c2c(nc3ccccc13)CCCC2)NCc1ccco1 | 7 | 18 | 0 | 0 | 2 | -4 | x | x
CCN(CC)CCCNC(=O)c1cn(CC)c2ccc(S(=O)(=O)N(C)C3CCCCC3)cc2c1=O | 10 | 16 | 0 | -1 | -3 | 0 | x | x
Cc1ccc(CSc2nc3ccncc3[nH]2)cc1 | 0 | x | 78* | -12 | 11 | 1 | 1 | 100
Cc1cc(=O)oc2cc(OC(C(=O)O)c3ccccc3)ccc12 (stereo unspecified) | -82 | 3 | 84* | -30 | -6 | 7 | -25 | 214
O=C(C[C@H]1C/C=C\C[C@@H](Cc2ccc(F)cc2)C(=O)OC[C@@H](Cc2c[nH]c3ccccc23)NC1=O)NCCO | 3 | x | 0 | x | 6 | 8 | x | x
O=C(O)CSc1nc2sc3c(c2c(=O)n1-c1ccccc1)CCC3 | -1 | 10 | 3 | -9 | -4 | -3 | x | x | GRK2 confirm 2=-22;FAM quench SP=104
O=C(C[n+]1cccc(CO)c1)Nc1nc2ccccc2s1 | -6 | 1 | 42* | 2 | -1 | 10 | 3 | 101
O=C(NCc1ccco1)c1c2c(nc3ccccc13)CCC2 | 3 | x | 16 | -1 | -5 | -5 | x | x | GRK2 confirm 2=10;FAM quench SP=100
Cc1ccc(CNC(=O)COC(=O)Cc2ccc(-c3ccccc3)cc2)cc1 | -3 | -1 | 0 | 0 | -1 | -4 | -3 | 99
COc1ccccc1-c1cn(C(C)(C)C)nc1C | 6 | 5 | 0 | 7 | 2 | 1 | x | x
Cc1cccc(C(=O)NCC(=O)OCC(=O)NCCNC(=O)COC(=O)CNC(=O)c2cccc(C)c2)c1 | 6 | x | 1 | 1 | 14 | 6 | x | x
COC(=O)c1ccc(S(=O)(=O)NCc2ccc(S(N)(=O)=O)cc2)o1 | 3 | 1 | 0 | 0 | 6 | 8 | x | x
COc1ccc2c(c1)[nH]c1c(=O)n(CC3CCCO3)cnc12 (stereo unspecified) | -13 | 8 | 0 | -2 | 0 | 6 | x | x
CCCn1c(SC(C)C(=O)NCC2CCCO2)nc2sc3c(c2c1=O)CCC3 (stereo unspecified) | 0 | x | 1 | 2 | -3 | 1 | x | x | GRK2 confirm 2=-8;FAM quench SP=98
O=C(Nc1cccc(Cl)c1)c1ccc(OC(=S)N2CCOCC2)cc1 | -3 | -24 | 0 | -33 | 2 | 0 | x | x
Cc1cccc(NC(=O)C2CC(=O)N(Cc3ccccc3)C2)n1 (stereo unspecified) | -8 | x | 3 | -1 | -6 | -9 | x | x
Nc1nc(N(Cc2ccccc2)Cc2ccccc2)nc(C(F)(F)F)n1 | 38 | x | 43* | 14 | 2 | 2 | x | x | GRK2 confirm 2=-6;FAM quench SP=100
Cc1cc(C)c(C(=O)Nc2ccc(S(=O)(=O)Nc3onc(C)c3C)cc2)c(C)c1 | 7 | 8 | 37 | x | 2 | 4 | -5 | 98
CCN(CC(=O)NCc1cccs1)C(=O)c1cccc(S(=O)(=O)NC)c1 | 33 | x | 48* | 11 | -14 | 12 | -3 | 96
SMILES | VLA-4 inh | Hep lipid drop | GRK2 aptamer HTS | GASC-1 inh | procasp3 activ | procasp7 counter | GRK2 inh confirm | FAM quench CP1 | others
O=C(CCNC(=O)c1ccc(Cl)cc1)Nc1ncccc1O | 16 | 21 | 77* | -3 | 3 | -7 | x | x | GRK2 confirm 2=-18;FAM quench SP=99
CCc1nnc(NS(=O)(=O)c2ccc(NC(=O)COc3ccc4ccccc4c3)cc2)s1 | 12 | 6 | 51* | -17 | -9 | -1 | 3 | 98
O=C(Nc1ccccc1N1CCOCC1)C1=NN(c2c(F)c(F)cc(F)c2F)C(=O)CC1 | -28 | x | 4 | 4 | 0 | -3 | x | x
COc1ccc(CNC(=O)COC(=O)c2[nH]c(C)c(C(C)=O)c2C)cc1OC | 3 | x | 2 | -1 | 5 | 0 | x | x
Cc1ccc(CNC(=O)CSc2nc3n[nH]c(C)c3c(=N)n2-c2cccc(C)c2)cc1 | 0 | -34 | 99* | 1 | 3 | 4 | -1 | 101
C/C(=N\NC(N)=O)c1ccc(-n2ccnc2)cc1 | -12 | 2 | 0 | -4 | -8 | 6 | x | x
COc1ccc(NC(=S)NCc2cccs2)cc1 | -2 | -1 | 62* | 22 | -4 | 9 | 0 | 110
Cc1oc(-c2ccccc2Cl)nc1CSCC(=O)NC1CCCC1 | 0 | 6 | 30 | 4 | 10 | 0 | 0 | 99
CC(=O)c1ccccc1NC(=O)COC(=O)CCC1CCCC1 | 3 | x | 2 | -2 | -2 | 8 | x | x
CCOC(=O)c1c(NC(=O)CSc2ncnc3ccccc23)sc(C(C)=O)c1C | -1 | -17 | 0 | 2 | -8 | -8 | x | x
Cc1ccc(C)c(C(=O)COC(=O)c2ccc(C)c(S(=O)(=O)N3CCOCC3)c2)c1 | 2 | x | 13 | 1 | -5 | -15 | x | x
O=C(COC(=O)CSc1ccc(Br)cc1)NCc1ccco1 | -6 | x | 0 | -1 | 9 | -4 | x | x
COc1ccc(OCc2cc(C(=O)NCC(C)Oc3cccnc3)no2)c(Cl)c1 (stereo unspecified) | 0 | -9 | 4 | -23 | 0 | 11 | x | x
COc1ccc(-c2ccc3c(c2)S(=O)(=O)c2cccc(C(=O)N4CCN(C5CCCCC5)CC4)c2C3=O)cc1OC | -147 | x | 1 | x | 1 | -13 | x | x
